Results gathered from unrelated publications.
Protocols differ between the studies behind these lines.
Target: RAC-beta serine/threonine-protein kinase (AKT2, Homo sapiens, UniProt P31751)

For c1ccc(N2CCN(Cc3nc4ccccc4[nH]3)CC2)nc1, the remaining binding was 100% (binding, competition with immobilised ligand; 1 µM).
With CC(C)(O)[C@H]1CC[C@H](Nc2ccc3ncc(-c4cccc(C(F)(F)F)c4)n3n2)CC1 the remaining activity was 102% (enzyme activity, inhibitor; 1 µM).
O=C1NC(=O)c2cc(Nc3ccc(F)cc3)c(Nc3ccc(F)cc3)cc21 gave a remaining signal of 95.1% (cell-free assay; 0.5 µM).
CN(c1ncccc1CNc1nc(Nc2ccc3c(c2)CC(=O)N3)ncc1C(F)(F)F)S(C)(=O)=O gave an inhibition of 1.6% (enzyme activity, inhibitor; 1 µM).
CC(C)(C)C(=O)c1sc(NC2CCCCC2)nc1N gave a remaining activity of 83% (enzyme activity, inhibitor; 10 µM).
N#CCCc1ccc2c(c1)-c1[nH]c3ccc([N+](=O)[O-])cc3c1CC(=O)N2 has a remaining signal of 100% (cell-free assay; 0.5 µM).
CSc1cccnc1N1CCN(Cc2nc3ccccc3[nH]2)CC1 gave a remaining binding of 98% (cell-free assay, competition with immobilised ligand; 1 µM).
Oc1cccc(-c2nc(N3CCOCC3)c3oc4ncccc4c3n2)c1 has a remaining signal of 99.1% (cell-free assay; 0.5 µM).
For O=S(=O)(NC1CCC(c2cc(F)ccc2F)(S(=O)(=O)c2ccc(Cl)cc2)CC1)C(F)(F)F (stereo not drawn), the remaining binding was 99% (cell-free assay, competition with immobilised ligand; 1 µM).
O=S(=O)(NCCNC/C=C/c1ccc(Br)cc1)c1cccc2cnccc12 has a remaining signal of 75.4% (cell-free assay; 0.5 µM).
O=C(N[C@H]1CCCCC/C=C\C2C[C@@]2(C(=O)O)NC(=O)[C@@H]2C[C@@H](Oc3ccncc3)CN2C1=O)OC1CCCC1 (stereo partly drawn) gave a remaining binding of 85% (binding, competition with immobilised ligand; 1 µM).
COc1cc2ncnc(Nc3ccc(Oc4ccccc4)c(C)c3C)c2cc1OC gave an inhibition of 1% (enzyme activity, inhibitor; 1 µM).
For Cc1cnc(NC2CCOCC2)nc1-n1cnc(C(=O)NC(CN)c2cc(F)cc(Cl)c2)c1 (stereo not drawn), the remaining activity was 92% (enzyme activity, inhibitor, radiometric; 1 µM).
The inhibition of Cc1ccc(-n2nc(C(C)(C)C)cc2NC(=O)Nc2ccc(OCCN3CCOCC3)c3ccccc23)cc1 is reported as -15% (enzyme activity, inhibitor; 10 µM).
With Cc1c(C(=O)O)cc(-c2ccc(C3CCNCC3)cc2)c2ccc(-c3ccc(C(F)(F)F)cc3)cc12 the remaining binding was 100% (binding, competition with immobilised ligand; 1 µM).
Cc1ccc(C(=O)NCc2ccsc2)cc1C#Cc1cn(C(C)C)c2ncnc(N)c12 has an activity vs control of 99% (enzyme activity, inhibitor; 1 µM).
The remaining activity of Cn1c(=O)n(-c2ccc(C(C)(C)C#N)cc2)c2c3cc(-c4cnc5ccccc5c4)ccc3ncc21 is reported as 106% (enzyme activity, inhibitor; 10 µM).
With COc1cc(Nc2cnc(C#N)c(O[C@H](C)CN(C)C)n2)ncc1-c1cnn(C)c1 the remaining activity was 81% (enzyme activity, inhibitor, radiometric; 1 µM).
With COc1cc(/C=C/C(=O)CC(=O)/C=C/c2ccc(O)c(OC)c2)ccc1O the activity vs control was 70% (enzyme activity, inhibitor; 1 µM).
Cc1ccc(C(=O)Nc2ccc(CN3CCN(C)CC3)c(C(F)(F)F)c2)cc1C#Cc1cnc2cccnn12 gave a remaining activity of 95% (enzyme activity, inhibitor; 23.5 nM).
CC(C)(C)c1nc2c(s1)c1nc(N)ncc1c1ccc(NS(=O)(=O)c3c(F)cccc3F)c(F)c12 gave a remaining activity of 114% (enzyme activity, inhibitor, radiometric; 1 µM).
Cc1sc(C(=O)NC2COC2)cc1-n1cc(NC(=O)Nc2c(F)cccc2Cl)cn1 gave a remaining activity of 88.9% (enzyme activity, inhibitor; 10 µM).
O=C(Nc1cc(-c2ccc(Cl)cc2)[nH]n1)C1CCCCC1 gave an activity vs control of 75% (enzyme activity, inhibitor; 10 µM).
The activity vs control of Cc1cc(NC(=O)c2cccc3cc(-c4cccc5[nH]nc(N)c45)ccc23)ccc1F is reported as 123% (enzyme activity, inhibitor; 0.1 µM).
With COc1ccc2c(c1)O[C@H](c1ccc(OC)c(OC)c1)C[C@@H]2NC(=O)C1(c2ccc3c(c2)OC(F)(F)O3)CC1 the remaining binding was 96% (cell-free assay, competition with immobilised ligand; 1 µM).
O=C(Nc1cnn(-c2csc(C(=O)NC3COC3)c2)c1)Nc1ccccc1Cl gave a remaining activity of 88.2% (enzyme activity, inhibitor; 5 µM).
The remaining binding of CNC(=O)Nc1ccc2c(c1)CC[C@@]21OC(=O)N(CC(=O)N(Cc2ccc(F)cc2)[C@@H](C)C(F)(F)F)C1=O is reported as 80% (cell-free assay, competition with immobilised ligand; 1 µM).
For Oc1cccc(-c2nc(N3CCOCC3)c3oc4ncccc4c3n2)c1, the remaining activity was 114% (enzyme activity, inhibitor; 10 µM).
With O=C(O)c1cc(-c2ccc(C3CCNCC3)cc2)c2ccc(-c3ccc(C(F)(F)F)cc3)cc2c1 the remaining binding was 95% (cell-free assay, competition with immobilised ligand; 1 µM).
CCCOc1ccc(OC)c(F)c1C(=O)c1ccc(C(=O)N[C@@H]2CNC[C@H]2NC(=O)c2ccc3[nH]ncc3c2)cc1 has a remaining activity of 49% (enzyme activity, inhibitor; 10 µM).
